Test results as given in publication PMC9053608 (RSC Advances, 2020).
Marks after values point to notes of the source that are not given here. Ends that are not written are not given here.

Legend:
[1] = tested on: E. coli ATCC 25922; assay: Antibacterial activity, microdilution assay; format: cell-based; conditions: microdilution (CLSI), 96-well, 24 h at 37 °C, absorbance 620 nm, n = 2
Method in brief: (§1)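 MIC by CLSI broth microdilution. Peptide solutions at 200, 100, 50, 25, 12.5 and 6.2 μg mL−1 were mixed 9:1 with bacterial inoculum (5 × 10^6 CFU mL−1). Plates were incubated 24 h at 37 °C and read at A620. […] Duplicate runs (n = 2).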

[2] = tested on: S. aureus ATCC 25923; assay: Antibacterial activity, microdilution assay; format: cell-based; conditions: microdilution (CLSI), 96-well, 24 h at 37 °C, absorbance 620 nm, n = 2
Method in brief: as §1

[3] = tested on: young human fibroblast primary cell culture; assay: MTT cytotoxicity assay; format: cell-based; conditions: 37 °C, 5% FBS, mean ± SD (n = 3); for Cellular Viability (%), Fibroblast cells, 2 h: peptide 200 μg mL−1, 2 h; for Cellular Viability (%), Fibroblast cells, 24 h: peptide 200 μg mL−1, 24 h; for Cellular Viability (%), Fibroblast cells, 48 h: peptide 200 μg mL−1, 48 h
Method in brief: (§2)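 Cells (1 × 10^4 per well) adhered for 14 h at 37 °C in humidified 5% CO2. Medium was then replaced with equal volumes of supplemented RPMI (10%) and peptide solution (200–6.25 μg mL−1), giving 5% final FBS. After 2, 24 or 48 h, MTT (5 mg mL−1 stock) was added for 4 h at 37 °C. Formazan was dissolved in DMSO and read at A570; mean ± S.D., n = 3.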

[4] = tested on: breast cancer cell line MDA-MB-468; assay: MTT cytotoxicity assay; format: cell-based, human; conditions: 37 °C, 5% FBS, mean ± SD (n = 3); for Cellular Viability (%), MDA-MB-468 cells, 2 h: peptide 200 μg mL−1, 2 h; for Cellular Viability (%), MDA-MB-468 cells, 24 h: peptide 200 μg mL−1, 24 h; for Cellular Viability (%), MDA-MB-468 cells, 48 h: peptide 200 μg mL−1, 48 h
Method in brief: as §2

[5] = tested on: MDA-MB-468 cells; assay: Morphologic changes by phase-contrast microscopy; format: cell-based, human; conditions: phase-contrast microscopy 20×, peptide at 134,61 μM, 24 h
Method in brief: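 MDA-MB-468 cells (ATCC HTB-132), 1 × 10^4 per well, were allowed to adhere for 14 h at 37 °C in 5% CO2. Medium was then replaced with supplemented RPMI plus test compound, giving 5% FBS final. Plates were incubated at 37 °C in 5% CO2, and cells were photographed before MTT addition. Untreated cells were recorded alongside.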

Substance | MIC, E. coli ATCC 25922 [1] [µM] | MIC, S. aureus ATCC 25923 [2] [µM] | Cellular Viability (%), Fibroblast cells, 2 h [3] | Cellular Viability (%), Fibroblast cells, 24 h [3] | Cellular Viability (%), Fibroblast cells, 48 h [3] | Cellular Viability (%), MDA-MB-468 cells, 2 h [4] [%] | Cellular Viability (%), MDA-MB-468 cells, 24 h [4] [%] | Cellular Viability (%), MDA-MB-468 cells, 48 h [4] [%] | morphological changes in MDA-MB-468 cells [5]
RAQWRWQWR-NH2 [Peptide A2] | 146 | 146 | 100 ± 2 ^a % | 94 ± 2 ^a % | 87 ± 2 ^a % | 62 ± 4 | 63 ± 4 | 58 ± 6 | significant morphological changes associated with the cytotoxic effect were not observed
RWQWAWQWR-NH2 [Peptide A5] |  | 143 | 99 ± 1 ^a % | 81 ± 1 ^b % | 82 ± 1 ^a % | 71 ± 8 | 62 ± 7 | 64 ± 4 | morphological changes were observed, acquiring rounded forms
RWQWRAQWR-NH2 [Peptide A6] | 37 |  | 100 ± 2 ^a % | 88 ± 2 ^a % | 79 ± 4 ^a % | 55 ± 6 | 49 ± 5 | 52 ± 5 | significant morphological changes associated with the cytotoxic effect were not observed
RWQWRWAWR-NH2 [Peptide A7] | 18 | 140 | 96 ± 5 ^a % | 100 ± 1 ^a % | 79 ± 5 ^a % | 59 ± 6 | 57 ± 3 | 56 ± 1 | morphological changes were observed, acquiring rounded forms
RWQWRWQAR-NH2 [Peptide A8] | 37 | 146 | 100 ± 1 ^a % | 94 ± 1 ^a % | 85 ± 4 ^a % | 69 ± 5 | 62 ± 5 | 61 ± 6 | significant morphological changes associated with the cytotoxic effect were not observed
RWQWRWQWA-NH2 [Peptide A9] | 143 | 143 | 100 ± 4 ^a % | 98 ± 3 ^a % | 100 ± 3 ^a % | 64 ± 7 | 55 ± 6 | 65 ± 7 | 
